# Structures can show the parent of a compound that is named as a salt.
# Legend:
# [1] = tested on: MRSA (strain 33564); experiment: Time-kill kinetics; assay type: cell-based, methicillin-resistant Staphylococcus aureus; conditions: gentamicin 20 μmol/L; 1×10^7 CFU/mL, RPMI 1640 + 10% FBS, 37°C
# Method in brief: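 Bacteria adjusted to 1×10^7 CFU/mL in RPMI 1640 with 10% FBS. Incubated at 37°C, 200 rpm. Sampled every 30 min from 0 to 360 min, serially diluted in saline, plated on Mueller-Hinton agar, counted after 24 h at 37°C. Plotted as log₁₀ CFU/mL versus time.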
# [2] = tested on: K. pneumoniae (strain 9409); experiment: Membrane depolarization, DiSC3; assay type: cell-based, Klebsiella pneumoniae; conditions: 30 min observation
# Method in brief: (§1)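 Cells grown in Mueller-Hinton broth to OD600 0.5, pelleted (3500 r/min, 5 min, 4°C), washed twice in 5 mM HEPES pH 7.4 with 20 mM glucose. Adjusted to OD600 0.05 and loaded 30 min at room temperature with DiSC₃(5) (2 µmol/L final). KCl added (100 mmol/L final). After baseline reading (ex 622/em 670 nm), test compound added at 1, 2, 4 or 8 µmol/L; read continuously for 30 min.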
# [3] = tested on: MRSA (strain 33564); experiment: Membrane depolarization, DiSC3; assay type: cell-based, methicillin-resistant Staphylococcus aureus; conditions: 30 min observation
# Method in brief: as §1
# [4] = tested on: MRSA-infected RAW264.7 macrophages; experiment: Intracellular antibacterial activity; assay type: cell-based; conditions: vancomycin 20 μmol/L, 2 h; MOI 10:1
Structure (SMILES),time to eradicate all viable cells [1],DiSC3(5) fluorescence (membrane potential) [2],DiSC3(5) fluorescence (membrane potential) [3],intracellular bacterial burden [4]
"CNC(C)C1CCC(N)C(OC2C(N)CC(N)C(OC3OCC(C)(O)C(NC)C3O)C2O)O1 (stereo not shown) [Gentamicin, gentamicin sulfate]",over 360 min,maintained baseline fluorescence,maintained baseline fluorescence,
"CN[C@H](CC(C)C)C(=O)N[C@H]1C(=O)N[C@@H](CC(N)=O)C(=O)N[C@H]2C(=O)N[C@H]3C(=O)N[C@H](C(=O)N[C@H](C(=O)O)c4cc(O)cc(O)c4-c4cc3ccc4O)[C@H](O)c3ccc(c(Cl)c3)Oc3cc2cc(c3O[C@@H]2O[C@H](CO)[C@@H](O)[C@H](O)[C@H]2O[C@H]2C[C@](C)(N)[C@H](O)[C@H](C)O2)Oc2ccc(cc2Cl)[C@H]1O [Vancomycin, vancomycin sulfate]",,,,approximately 1.5×10^5 CFU/mL

# From article PMC12780499 (Zoological Research, 2025)
